Laboratory results as given in ChEMBL document CHEMBL1127688, “Guaiacoxypropanolamine derivatives of capsaicin: a new family of beta-adrenoceptor blockers with intrinsic cardiotonic properties” (J Med Chem, 1994).

Columns and labels:
Rattus norvegicus [1] = assay: Heart rate of the urethane-anesthetized normotensive Wistar rat was tested 60 min after inducing the compound on dose of 1.0 mg/kg; type: functional
Outline: (§1)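 Urethane-anesthetized normotensive Wistar rats given a single iv injection at 1.0 mg/kg. Blood pressure (mmHg) and heart rate (beats/min) recorded, and the change reported at 5, 10, 15, 30 and 60 min after dosing. Saline-injected controls. Mean ± SE, n = 8. Significance versus saline by analysis of variance.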

Cavia porcellus [2] = species on record: Cavia porcellus; assay: Positive inotropic effect was evaluated on atrial muscles of the guinea pig; type: functional, Muscle tissue; conditions: for Kb: Cavia porcellus, Muscle tissue, read-out: pA2 (converted)
Rattus norvegicus [3] = assay: Heart rate of the urethane-anesthetized normotensive Wistar rat was tested 10 min after inducing the compound on dose of 1.0 mg/kg; type: functional; outline: as §1
Rattus norvegicus [4] = assay: Heart rate of the urethane-anesthetized normotensive Wistar rat was tested 5 min after inducing the compound on dose of 1.0 mg/kg; type: functional; outline: as §1
Rattus norvegicus [5] = assay: Heart rate of the urethane-anesthetized normotensive Wistar rat was tested 15 min after inducing the compound on dose of 1.0 mg/kg; type: functional; outline: as §1
Rattus norvegicus [6] = assay: Blood pressure of the urethane-anesthetized normotensive Wistar rat was tested 10 min after inducing the compound on dose of 1.0 mg/kg; type: functional; outline: as §1
Rattus norvegicus [7] = assay: Blood pressure of the urethane-anesthetized normotensive Wistar rat was tested 60 min after inducing the compound on dose of 1.0 mg/kg; type: functional; outline: as §1
Cavia porcellus [8] = species on record: Cavia porcellus; assay: Positive chronotropic effect was evaluated on atrial muscles of the guinea pig; type: functional, Muscle tissue; conditions: for Kb: Cavia porcellus, Muscle tissue, read-out: pA2 (converted)
Rattus norvegicus [9] = assay: Blood pressure of the urethane-anesthetized normotensive Wistar rat was tested 15 min after inducing the compound on dose of 1.0 mg/kg; type: functional; outline: as §1
Rattus norvegicus [10] = assay: Blood pressure of the urethane-anesthetized normotensive Wistar rat was tested 30 min after inducing the compound on dose of 1.0 mg/kg; type: functional; outline: as §1
Rattus norvegicus [11] = assay: Heart rate of the urethane-anesthetized normotensive Wistar rat was tested 30 min after inducing the compound on dose of 1.0 mg/kg; type: functional; outline: as §1
Rattus norvegicus [12] = assay: Blood pressure of the urethane-anesthetized normotensive Wistar rat was tested 5 min after inducing the compound on dose of 1.0 mg/kg; type: functional; outline: as §1
Rattus norvegicus [13] = assay: Minimum dose of iv injection that shows vagus reflex and a heart rate decrease of 50 beats/min in non-vagotomized rats; type: functional
Outline: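 Non-vagotomized rats given increasing iv doses. The value is the lowest dose (mg/kg) that elicits a vagus reflex with a heart-rate fall of 50 beats/min. Compounds were scored ineffective if no such response occurred below 3 mg/kg. n = 8.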

Rattus norvegicus [14] = assay: Change in blood pressure was tested by inducing ia injection at a dose 0.01 mg/kg in rat; type: functional; conditions: route intra-arterial
Outline: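 Urethane-anaesthetised normotensive Wistar rats; single intra-arterial bolus via the superficial epigastric artery. Read-out is the depressor change in systemic blood pressure in mmHg. Data are means ± SE, n = 8, analysed by ANOVA.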

Compound `CCCCCCCCC(=O)NCc1ccc(OCC(O)CNC(C)(C)C)c(OC)c1` (centres undefined) has an HR (Rattus norvegicus [1]) of -18.5 beats min-1, a Kb (Cavia porcellus [2]) of 15.8 nM and an HR (Rattus norvegicus [3]) of -37.75 beats min-1. It also gave an HR (Rattus norvegicus [4]) of -45 beats min-1, an HR (Rattus norvegicus [5]) of -29.5 beats min-1 and a BP (Rattus norvegicus [6]) of 3.38 mmHg. The BP (Rattus norvegicus [7]) was 4.63 mmHg, the Kb (Cavia porcellus [8]) was 39.8 nM and the BP (Rattus norvegicus [9]) was 2.38 mmHg. The BP (Rattus norvegicus [10]) was 1.25 mmHg, the HR (Rattus norvegicus [11]) was -24.88 beats min-1 and the BP (Rattus norvegicus [12]) was 3.13 mmHg.
In the case of `CCCCCCCCC(=O)NCc1ccc(OCC(O)CNC2CC2)c(OC)c1` (centres undefined), the HR (Rattus norvegicus [1]) is reported as -2.67 beats min-1, the HR (Rattus norvegicus [3]) is reported as -38.89 beats min-1 and the HR (Rattus norvegicus [4]) is reported as -47.67 beats min-1. The HR (Rattus norvegicus [5]) was -23.67 beats min-1, the BP (Rattus norvegicus [6]) was 3.11 mmHg and the BP (Rattus norvegicus [7]) was 2.22 mmHg. For the same compound, the BP (Rattus norvegicus [9]) was 3.89 mmHg, the BP (Rattus norvegicus [10]) was 3.67 mmHg and the HR (Rattus norvegicus [11]) was -11.89 beats min-1. It also gave a BP (Rattus norvegicus [12]) of -0.11 mmHg.
`CCCCCCCCC(=O)NCc1ccc(OCC(O)CNCC)c(OC)c1` (centres undefined) gave an HR (Rattus norvegicus [1]) of 2.56 beats min-1, a Kb (Cavia porcellus [2]) of 53.7 nM and an HR (Rattus norvegicus [3]) of -32.22 beats min-1. The HR (Rattus norvegicus [4]) was -38.33 beats min-1, the HR (Rattus norvegicus [5]) was -28 beats min-1 and the BP (Rattus norvegicus [6]) was 2.56 mmHg. The BP (Rattus norvegicus [7]) was 1.88 mmHg, the Kb (Cavia porcellus [8]) was 117 nM and the BP (Rattus norvegicus [9]) was 1.11 mmHg. It also gave a BP (Rattus norvegicus [10]) of -2.44 mmHg, an HR (Rattus norvegicus [11]) of -21.11 beats min-1 and a BP (Rattus norvegicus [12]) of 7.44 mmHg.
In the case of `CCCCCCCCC(=O)NCc1ccc(OCC(O)CNC2CCCCC2)c(OC)c1` (centres undefined), the HR (Rattus norvegicus [1]) is reported as 2.78 beats min-1, the HR (Rattus norvegicus [3]) is reported as -28.44 beats min-1 and the HR (Rattus norvegicus [4]) is reported as -32.33 beats min-1. The HR (Rattus norvegicus [5]) was -11.67 beats min-1, the BP (Rattus norvegicus [6]) was -4.22 mmHg and the BP (Rattus norvegicus [7]) was 0.67 mmHg. For the same compound, the BP (Rattus norvegicus [9]) was -3.67 mmHg, the BP (Rattus norvegicus [10]) was 1.33 mmHg and the HR (Rattus norvegicus [11]) was -1.78 beats min-1. It also gave a BP (Rattus norvegicus [12]) of -4.11 mmHg.
`CCCCCCCCC(=O)NCc1ccc(OCC(O)CNCC(C)C)c(OC)c1` (centres undefined) showed an HR (Rattus norvegicus [1]) of 3.13 beats min-1, a Kb (Cavia porcellus [2]) of 26.9 nM and an HR (Rattus norvegicus [3]) of -35.25 beats min-1. For the same compound, the HR (Rattus norvegicus [4]) was -39.88 beats min-1, the HR (Rattus norvegicus [5]) was -27.13 beats min-1 and the BP (Rattus norvegicus [6]) was 1.63 mmHg. For the same compound, the BP (Rattus norvegicus [7]) was 0.25 mmHg, the Kb (Cavia porcellus [8]) was 117 nM and the BP (Rattus norvegicus [9]) was 1.63 mmHg. The BP (Rattus norvegicus [10]) was 2 mmHg, the HR (Rattus norvegicus [11]) was 4.13 beats min-1 and the BP (Rattus norvegicus [12]) was -2.75 mmHg.
For `CCCCCCCCC(=O)NCc1ccc(OCC(O)CNCCC)c(OC)c1` (stereo in doubt; 6), the HR (Rattus norvegicus [1]; 1 mg/kg) was -7.56 beats min-1, the Kb (Cavia porcellus [2]) was 25.1 nM and the HR (Rattus norvegicus [3]; 1 mg/kg) was -28.22 beats min-1. For the same compound, the HR (Rattus norvegicus [4]; 1 mg/kg) was -36.78 beats min-1, the HR (Rattus norvegicus [5]; 1 mg/kg) was -19.89 beats min-1 and the BP (Rattus norvegicus [6]; 1 mg/kg) was -2.67 mmHg. The BP (Rattus norvegicus [7]; 1 mg/kg) was 4.78 mmHg, the Kb (Cavia porcellus [8]) was 93.3 nM and the BP (Rattus norvegicus [9]; 1 mg/kg) was -1.89 mmHg. It also gave a BP (Rattus norvegicus [10]; 1 mg/kg) of -1.11 mmHg, an HR (Rattus norvegicus [11]; 1 mg/kg) of -5 beats min-1 and a BP (Rattus norvegicus [12]; 1 mg/kg) of -1.56 mmHg.
Compound `CCCCCCCCC(=O)NCc1ccc(OCC(O)CNCCC)c(OC)c1` (stereo in doubt; 8) has an HR (Rattus norvegicus [1]; 1 mg/kg) of -6.89 beats min-1, a pA2 (Cavia porcellus [2]) of 7.75 and an HR (Rattus norvegicus [3]; 1 mg/kg) of -35.33 beats min-1. The HR (Rattus norvegicus [4]; 1 mg/kg) was -42.56 beats min-1, the HR (Rattus norvegicus [5]; 1 mg/kg) was -32 beats min-1 and the BP (Rattus norvegicus [6]; 1 mg/kg) was -2.56 mmHg. For the same compound, the BP (Rattus norvegicus [7]; 1 mg/kg) was -0.56 mmHg, the pA2 (Cavia porcellus [8]) was 6.79 and the BP (Rattus norvegicus [9]; 1 mg/kg) was -3.11 mmHg. For the same compound, the BP (Rattus norvegicus [10]; 1 mg/kg) was -2.44 mmHg, the HR (Rattus norvegicus [11]; 1 mg/kg) was -14.11 beats min-1 and the BP (Rattus norvegicus [12]; 1 mg/kg) was -1.78 mmHg.
`COc1cc(CNC(=O)CCCC/C=C/C(C)C)ccc1O` [CAPSAICIN] was tested, and the Dose (Rattus norvegicus [13]) was 1 µg/kg and the BP (Rattus norvegicus [14]) was -49.5 mmHg.
`CCCCCCCCC(=O)NCc1ccc(O)c(OC)c1` [NONIVAMIDE] gave a Dose (Rattus norvegicus [13]) of 5 µg/kg and a BP (Rattus norvegicus [14]) of -28.3 mmHg.
`CC(C)NCC(O)COc1cccc2ccccc12` (centres undefined) [PROPRANOLOL] gave an HR (Rattus norvegicus [1]) of -52.14 beats min-1, an HR (Rattus norvegicus [3]) of -63.85 beats min-1 and an HR (Rattus norvegicus [4]) of -57.28 beats min-1. The HR (Rattus norvegicus [5]) was -65.28 beats min-1, the BP (Rattus norvegicus [6]) was -6.33 mmHg and the BP (Rattus norvegicus [7]) was 2.17 mmHg. For the same compound, the BP (Rattus norvegicus [9]) was -6.5 mmHg, the BP (Rattus norvegicus [10]) was -4.67 mmHg and the HR (Rattus norvegicus [11]) was -62.57 beats min-1. The BP (Rattus norvegicus [12]) was -2.83 mmHg.
